Laboratory results as given in ChEMBL document CHEMBL1127799, “Derivatives of a novel cyclopeptolide. 1. Synthesis, antifungal activity, and structure-activity relationships” (1994).
Values after ≈ are worked out from the molar mass of the structure shown.

Key:
Type in all cases: functional
Candida albicans [1] = experiment: Tested for minimum inhibitory concentration against Candida albicans 3 (Candida albicans) at pH 4.5.
Outline: (§1)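 Broth microdilution in malt extract broth, initial pH 4.5 or 6.5, with 1×10^3 CFU per 0.2 mL well of thawed stored cultures. Compound stocks were made in 5% DMSO/0.2% Tween 80 and diluted to final 0.05–100 μg/mL. Plates were incubated 48 h at 30 °C and read macroscopically. MIC was the lowest concentration with no detectable growth. Vehicle-only wells served as controls.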

Candida tropicalis = experiment: Tested for minimum inhibitory concentration against Candida tropicalis (C.t) at pH 4.5.; outline: as §1
Candida albicans [2] = experiment: Tested for minimum inhibitory concentration against Candida albicans 4 (Candida albicans) at pH 4.5.; outline: as §1
Mus musculus = species: Mus musculus; experiment: Tested for efficacy of compound in experimental systemic candidosis (mouse) after oral treatment at dosage of 8 *200 mg kg e-1
Outline: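 Systemic candidiasis: female NMRI mice (18–20 g), 10 per group, infected by intravenous injection of 10⁶ CFU C. albicans no. 124 via lateral tail vein. Oral dosing twice daily on 4 consecutive days, starting 2 h before inoculation. Efficacy taken as survival rate up to day 9 after infection.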

Candida albicans [3] = experiment: Tested for minimum inhibitory concentration against Candida albicans 90 (Candida albicans) at pH 4.5.; outline: as §1

MIC (Candida albicans [1]): 6.25 µg/mL (≈ 5.55 µM) | MIC (Candida tropicalis): 1.56 µg/mL (≈ 1.38 µM) | MIC (Candida albicans [2]): 6.25 µg/mL (≈ 5.55 µM) | MIC (Candida albicans [3]): 3.12 µg/mL (≈ 2.77 µM)
Structure (SMILES): CC[C@@H](C)[C@H]1C(=O)NCC(=O)N(C)[C@@H](C(C)C)C(=O)N[C@@H](Cc2ccc(OC)cc2)C(=O)O[C@H](C)C(=O)N2CCCC[C@H]2C(=O)N(C)[C@@H](C(C)C)C(=O)N[C@@H](C(C)C)C(=O)N(C)[C@@H](CC(=O)O)C(=O)N(C)[C@@H]([C@@H](C)CC)C(=O)N1C
Efficacy (Mus musculus): 90%
